Measured values taken from ChEMBL document CHEMBL5705905, “Pharmacological targeting of kinases MST1 and MST2 augments tissue repair and regeneration” (Sci Transl Med, 2016).
Calls of active or inactive are those of the source. The rule behind the calls is not given here.

Columns and labels:
[1] = target: Serine/threonine-protein kinase tousled-like 1 (Homo sapiens) (UniProt Q9UKI8); assay: Inhibition of TLK1 (unknown origin) assessed as remaining activity at 1 uM by Kinome scan method relative to control
[2] = AUC (0 to t) in male Sprague-Dawley rat at 5 mg/kg, iv measured for 24 hrs by LC-MS/MS analysis; assay type: ADME, organism-based; details: in vivo
Procedure, shortened: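 Sprague-Dawley rats, single intravenous or oral dose. Parameters (half-life, AUC, bioavailability) reported in a supplementary table.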

[3] = target: Activated CDC42 kinase 1 (Homo sapiens) (UniProt Q07912); assay: Inhibition of TNK2 (unknown origin) assessed as remaining activity at 1 uM by Kinome scan method relative to control
[4] = system: Phosphatidylinositol 4,5-bisphosphate 3-kinase catalytic subunit alpha isoform (Homo sapiens), P42336 [C420R]; assay: Inhibition of PIK3CA C420R mutant (unknown origin) assessed as remaining activity at 1 uM by Kinome scan method relative to control
[5] = target: MAP kinase-activated protein kinase 2 (Homo sapiens) (UniProt P49137); assay: Inhibition of MAPKAPK2 (unknown origin) assessed as remaining activity at 1 uM by Kinome scan method relative to control
[6] = target: Ephrin type-A receptor 5 (Homo sapiens) (UniProt P54756); assay: Inhibition of EPHA5 (unknown origin) assessed as remaining activity at 1 uM by Kinome scan method relative to control
[7] = target: Cyclin-dependent kinase 3 (Homo sapiens) (UniProt Q00526); assay: Inhibition of CDK3 (unknown origin) assessed as remaining activity at 1 uM by Kinome scan method relative to control
Procedure, shortened: (§1)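 Active-site-dependent competition-binding profiling (KINOMEscan) at 1 μM against a 468-kinase panel; compound supplied from a 10 mM DMSO stock. Read-out is ctrl% = (test signal − positive control signal)/(negative control signal − positive control signal) × 100. DMSO is the negative control (100%) and a control compound the positive control (0%). Lower ctrl% means tighter binding.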

[8] = target: Tyrosine-protein kinase FRK (Homo sapiens) (UniProt P42685); assay: Inhibition of FRK (unknown origin) assessed as remaining activity at 1 uM by Kinome scan method relative to control
[9] = system: Receptor-type tyrosine-protein kinase FLT3 (Homo sapiens), P36888 [N841I]; assay: Inhibition of FLT3 N841I mutant (unknown origin) assessed as remaining activity at 1 uM by Kinome scan method relative to control
[10] = target: Cyclin-dependent kinase-like 2 (Homo sapiens) (UniProt Q92772); assay: Inhibition of CDKL2 (unknown origin) assessed as remaining activity at 1 uM by Kinome scan method relative to control; procedure, shortened: as §1
[11] = target: Serine/threonine-protein kinase Nek2 (Homo sapiens) (UniProt P51955); assay: Inhibition of NEK2 (unknown origin) assessed as remaining activity at 1 uM by Kinome scan method relative to control
[12] = system: Epidermal growth factor receptor (Homo sapiens), P00533 [T790M]; assay: Inhibition of EGFR T790M mutant (unknown origin) assessed as remaining activity at 1 uM by Kinome scan method relative to control
[13] = target: T1, Serine/threonine-protein kinase 3 (Homo sapiens, UniProt Q13188); assay: Binding affinity to MST2 (unknown origin) assessed as dissociation constant
T1 sequence (Q13188 whole entry): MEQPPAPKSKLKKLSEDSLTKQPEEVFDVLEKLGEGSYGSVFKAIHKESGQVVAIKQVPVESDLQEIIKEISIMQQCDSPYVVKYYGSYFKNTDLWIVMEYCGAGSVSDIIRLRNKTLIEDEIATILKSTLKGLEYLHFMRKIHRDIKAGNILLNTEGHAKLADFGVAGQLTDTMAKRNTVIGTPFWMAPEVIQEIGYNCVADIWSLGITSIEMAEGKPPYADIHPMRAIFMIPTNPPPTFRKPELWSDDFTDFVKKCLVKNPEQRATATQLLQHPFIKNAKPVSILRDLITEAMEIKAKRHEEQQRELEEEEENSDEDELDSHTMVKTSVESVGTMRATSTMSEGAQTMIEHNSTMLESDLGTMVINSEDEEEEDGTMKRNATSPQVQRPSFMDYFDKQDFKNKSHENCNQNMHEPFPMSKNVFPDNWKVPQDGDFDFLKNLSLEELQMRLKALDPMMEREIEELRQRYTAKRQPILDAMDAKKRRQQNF

[14] = system: Mus musculus; assay: Protection against APAP induced liver injury in mouse assessed as decrease in ALT level at 1 mg/kg, ip administered at 1.5 hrs; assay type: functional, organism-based; details: Serum
[15] = system: Tyrosine-protein kinase ABL1 (Homo sapiens), P00519 [F317L]; assay: Inhibition of phosphorylated ABL1 F317L mutant (unknown origin) assessed as remaining activity at 1 uM by Kinome scan method relative to control
[16] = target: Serine/threonine-protein kinase 10 (Homo sapiens) (UniProt O94804); assay: Inhibition of LOK (unknown origin) assessed as remaining activity at 1 uM by Kinome scan method relative to control
[17] = target: TGF-beta receptor type-1 (Homo sapiens) (UniProt P36897); assay: Inhibition of TGFBR1 (unknown origin) assessed as remaining activity at 1 uM by Kinome scan method relative to control
[18] = target: Phosphatidylinositol 4,5-bisphosphate 3-kinase catalytic subunit beta isoform (Homo sapiens) (UniProt P42338); assay: Inhibition of PIK3CB (unknown origin) assessed as remaining activity at 1 uM by Kinome scan method relative to control
[19] = target: Interleukin-1 receptor-associated kinase 1 (Homo sapiens) (UniProt P51617); assay: Inhibition of IRAK1 (unknown origin) assessed as remaining activity at 1 uM by Kinome scan method relative to control
[20] = Inhibition of recombinant His-tagged full-length MST1 Y101F/D109A mutant (unknown origin) expressing in Escherichia coli assessed as MOB1 phosphorylation level incubated for 15 min by immunoblot analysis; set-up: species or system Homo sapiens
[21] = target: Serine/threonine-protein kinase 36 (Homo sapiens) (UniProt Q9NRP7); assay: Inhibition of STK36 (unknown origin) assessed as remaining activity at 1 uM by Kinome scan method relative to control
[22] = system: Mus musculus; assay: Protection against human hepatocyte transplanted FRG mouse assessed as increase in FAH level at 1 mg/kg, ip administrated once a daily for 28 days by H&E staining based immunohistochemical analysis; assay type: functional, organism-based; details: Liver, time 28.0 day
[23] = system: Proto-oncogene tyrosine-protein kinase receptor Ret (Homo sapiens), P07949 [V804L]; assay: Inhibition of RET V804L (unknown origin) assessed as remaining activity at 1 uM by Kinome scan method relative to control
[24] = system: Hepatocyte growth factor receptor (Homo sapiens), P08581 [M1250T]; assay: Inhibition of MET M1250T mutant (unknown origin) assessed as remaining activity at 1 uM by Kinome scan method relative to control

Chain of Cyclin-dependent kinase-like 2 (Homo sapiens) (Q92772 whole entry): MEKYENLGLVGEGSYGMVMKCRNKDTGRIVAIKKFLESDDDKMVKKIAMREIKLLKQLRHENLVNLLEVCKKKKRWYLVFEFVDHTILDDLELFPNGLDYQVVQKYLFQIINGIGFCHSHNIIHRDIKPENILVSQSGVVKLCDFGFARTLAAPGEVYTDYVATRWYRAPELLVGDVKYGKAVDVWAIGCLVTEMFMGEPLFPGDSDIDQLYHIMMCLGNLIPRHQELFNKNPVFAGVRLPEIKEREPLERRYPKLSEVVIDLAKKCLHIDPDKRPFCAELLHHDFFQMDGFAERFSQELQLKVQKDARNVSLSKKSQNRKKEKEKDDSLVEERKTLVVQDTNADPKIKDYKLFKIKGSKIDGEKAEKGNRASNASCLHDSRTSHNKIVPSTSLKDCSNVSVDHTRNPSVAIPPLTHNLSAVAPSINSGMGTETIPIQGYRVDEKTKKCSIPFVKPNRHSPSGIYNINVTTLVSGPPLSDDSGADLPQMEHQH
Chain of Serine/threonine-protein kinase 10 (Homo sapiens) (O94804 whole entry, looked up): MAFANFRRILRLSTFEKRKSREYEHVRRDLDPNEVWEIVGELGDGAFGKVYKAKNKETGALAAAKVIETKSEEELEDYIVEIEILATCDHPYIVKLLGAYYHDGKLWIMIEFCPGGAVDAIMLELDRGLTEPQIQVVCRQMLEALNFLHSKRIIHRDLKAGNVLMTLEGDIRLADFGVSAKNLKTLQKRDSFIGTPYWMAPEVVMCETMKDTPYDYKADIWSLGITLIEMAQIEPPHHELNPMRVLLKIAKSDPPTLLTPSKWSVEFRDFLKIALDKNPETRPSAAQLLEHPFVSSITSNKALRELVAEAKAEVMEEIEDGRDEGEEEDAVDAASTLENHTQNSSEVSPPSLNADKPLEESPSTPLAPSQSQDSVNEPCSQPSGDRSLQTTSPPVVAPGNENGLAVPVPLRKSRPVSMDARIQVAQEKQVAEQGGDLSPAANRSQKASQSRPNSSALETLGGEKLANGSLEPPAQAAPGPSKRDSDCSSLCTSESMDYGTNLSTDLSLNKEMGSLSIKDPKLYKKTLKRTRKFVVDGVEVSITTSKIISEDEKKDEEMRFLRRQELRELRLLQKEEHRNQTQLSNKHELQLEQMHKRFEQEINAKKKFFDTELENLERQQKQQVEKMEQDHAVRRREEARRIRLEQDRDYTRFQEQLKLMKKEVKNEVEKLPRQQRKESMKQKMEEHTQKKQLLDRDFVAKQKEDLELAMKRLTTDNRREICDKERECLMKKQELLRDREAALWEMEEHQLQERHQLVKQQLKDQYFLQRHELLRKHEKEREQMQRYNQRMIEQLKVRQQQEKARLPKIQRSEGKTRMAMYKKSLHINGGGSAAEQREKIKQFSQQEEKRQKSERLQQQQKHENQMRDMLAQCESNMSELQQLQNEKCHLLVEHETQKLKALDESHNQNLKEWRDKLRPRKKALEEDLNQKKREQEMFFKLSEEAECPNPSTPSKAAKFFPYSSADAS
Chain of Serine/threonine-protein kinase 36 (Homo sapiens) (Q9NRP7 whole entry): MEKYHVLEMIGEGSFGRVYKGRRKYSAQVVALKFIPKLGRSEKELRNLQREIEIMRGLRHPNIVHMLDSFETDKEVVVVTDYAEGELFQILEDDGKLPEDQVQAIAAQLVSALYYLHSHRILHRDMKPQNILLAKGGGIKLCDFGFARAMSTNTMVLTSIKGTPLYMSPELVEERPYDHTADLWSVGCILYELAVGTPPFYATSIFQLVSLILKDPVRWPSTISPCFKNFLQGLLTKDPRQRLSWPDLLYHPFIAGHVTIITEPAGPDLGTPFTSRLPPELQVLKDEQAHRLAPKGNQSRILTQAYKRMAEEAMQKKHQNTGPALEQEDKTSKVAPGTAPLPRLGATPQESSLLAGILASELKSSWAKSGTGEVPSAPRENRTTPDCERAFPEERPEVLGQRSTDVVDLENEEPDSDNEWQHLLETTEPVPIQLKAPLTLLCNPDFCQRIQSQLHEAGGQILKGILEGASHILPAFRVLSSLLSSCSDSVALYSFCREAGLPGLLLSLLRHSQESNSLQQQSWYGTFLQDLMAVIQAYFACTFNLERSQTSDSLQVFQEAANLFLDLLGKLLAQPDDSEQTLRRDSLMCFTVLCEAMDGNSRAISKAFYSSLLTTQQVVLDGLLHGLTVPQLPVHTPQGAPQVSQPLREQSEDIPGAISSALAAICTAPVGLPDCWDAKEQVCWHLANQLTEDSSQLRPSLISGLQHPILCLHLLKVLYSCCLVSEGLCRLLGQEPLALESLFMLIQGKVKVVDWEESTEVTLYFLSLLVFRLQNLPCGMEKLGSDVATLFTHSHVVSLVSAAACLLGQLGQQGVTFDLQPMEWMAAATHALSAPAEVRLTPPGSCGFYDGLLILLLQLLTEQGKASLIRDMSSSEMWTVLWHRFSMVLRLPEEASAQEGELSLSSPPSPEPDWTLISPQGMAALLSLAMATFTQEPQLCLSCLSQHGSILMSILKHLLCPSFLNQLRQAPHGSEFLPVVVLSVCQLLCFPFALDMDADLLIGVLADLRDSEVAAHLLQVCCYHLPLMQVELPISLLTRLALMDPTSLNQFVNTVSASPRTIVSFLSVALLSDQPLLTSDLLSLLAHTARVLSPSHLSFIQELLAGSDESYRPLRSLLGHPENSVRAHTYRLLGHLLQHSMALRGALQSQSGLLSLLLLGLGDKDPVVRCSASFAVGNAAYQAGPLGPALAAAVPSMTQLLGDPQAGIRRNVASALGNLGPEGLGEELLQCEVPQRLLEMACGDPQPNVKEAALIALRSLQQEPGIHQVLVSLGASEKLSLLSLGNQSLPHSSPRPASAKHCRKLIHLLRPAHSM
Chain of Serine/threonine-protein kinase Nek2 (Homo sapiens) (P51955 whole entry): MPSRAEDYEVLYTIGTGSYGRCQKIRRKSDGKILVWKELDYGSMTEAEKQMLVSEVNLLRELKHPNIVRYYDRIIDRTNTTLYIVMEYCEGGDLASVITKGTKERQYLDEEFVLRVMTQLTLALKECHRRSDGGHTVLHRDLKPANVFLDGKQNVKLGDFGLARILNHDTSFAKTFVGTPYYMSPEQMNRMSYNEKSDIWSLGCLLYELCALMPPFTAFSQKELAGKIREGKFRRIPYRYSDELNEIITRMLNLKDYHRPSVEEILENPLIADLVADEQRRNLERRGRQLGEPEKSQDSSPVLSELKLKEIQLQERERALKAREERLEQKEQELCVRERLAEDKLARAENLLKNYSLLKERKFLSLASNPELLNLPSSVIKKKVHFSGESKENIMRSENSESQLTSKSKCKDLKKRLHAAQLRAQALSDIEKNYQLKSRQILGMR
Chain of Interleukin-1 receptor-associated kinase 1 (Homo sapiens) (P51617 whole entry, looked up): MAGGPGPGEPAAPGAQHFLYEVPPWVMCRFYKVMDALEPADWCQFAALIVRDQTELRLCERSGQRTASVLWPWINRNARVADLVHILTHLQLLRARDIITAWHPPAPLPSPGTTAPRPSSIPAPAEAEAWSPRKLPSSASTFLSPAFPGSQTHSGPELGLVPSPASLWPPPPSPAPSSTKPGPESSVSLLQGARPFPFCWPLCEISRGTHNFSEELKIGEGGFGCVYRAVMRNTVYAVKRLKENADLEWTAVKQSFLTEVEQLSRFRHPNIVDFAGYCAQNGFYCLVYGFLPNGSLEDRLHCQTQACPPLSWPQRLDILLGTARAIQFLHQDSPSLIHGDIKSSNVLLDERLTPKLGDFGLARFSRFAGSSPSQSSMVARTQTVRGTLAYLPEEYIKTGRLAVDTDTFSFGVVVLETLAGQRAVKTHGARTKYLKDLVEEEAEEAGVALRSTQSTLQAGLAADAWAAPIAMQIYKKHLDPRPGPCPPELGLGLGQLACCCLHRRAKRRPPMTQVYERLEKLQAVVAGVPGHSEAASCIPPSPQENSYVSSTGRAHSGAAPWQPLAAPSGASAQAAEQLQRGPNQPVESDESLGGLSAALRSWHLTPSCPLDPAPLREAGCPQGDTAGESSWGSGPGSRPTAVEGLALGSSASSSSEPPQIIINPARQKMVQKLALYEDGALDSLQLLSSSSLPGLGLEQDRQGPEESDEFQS
Chain of Proto-oncogene tyrosine-protein kinase receptor Ret (Homo sapiens), P07949 [V804L] (P07949 whole entry V804L): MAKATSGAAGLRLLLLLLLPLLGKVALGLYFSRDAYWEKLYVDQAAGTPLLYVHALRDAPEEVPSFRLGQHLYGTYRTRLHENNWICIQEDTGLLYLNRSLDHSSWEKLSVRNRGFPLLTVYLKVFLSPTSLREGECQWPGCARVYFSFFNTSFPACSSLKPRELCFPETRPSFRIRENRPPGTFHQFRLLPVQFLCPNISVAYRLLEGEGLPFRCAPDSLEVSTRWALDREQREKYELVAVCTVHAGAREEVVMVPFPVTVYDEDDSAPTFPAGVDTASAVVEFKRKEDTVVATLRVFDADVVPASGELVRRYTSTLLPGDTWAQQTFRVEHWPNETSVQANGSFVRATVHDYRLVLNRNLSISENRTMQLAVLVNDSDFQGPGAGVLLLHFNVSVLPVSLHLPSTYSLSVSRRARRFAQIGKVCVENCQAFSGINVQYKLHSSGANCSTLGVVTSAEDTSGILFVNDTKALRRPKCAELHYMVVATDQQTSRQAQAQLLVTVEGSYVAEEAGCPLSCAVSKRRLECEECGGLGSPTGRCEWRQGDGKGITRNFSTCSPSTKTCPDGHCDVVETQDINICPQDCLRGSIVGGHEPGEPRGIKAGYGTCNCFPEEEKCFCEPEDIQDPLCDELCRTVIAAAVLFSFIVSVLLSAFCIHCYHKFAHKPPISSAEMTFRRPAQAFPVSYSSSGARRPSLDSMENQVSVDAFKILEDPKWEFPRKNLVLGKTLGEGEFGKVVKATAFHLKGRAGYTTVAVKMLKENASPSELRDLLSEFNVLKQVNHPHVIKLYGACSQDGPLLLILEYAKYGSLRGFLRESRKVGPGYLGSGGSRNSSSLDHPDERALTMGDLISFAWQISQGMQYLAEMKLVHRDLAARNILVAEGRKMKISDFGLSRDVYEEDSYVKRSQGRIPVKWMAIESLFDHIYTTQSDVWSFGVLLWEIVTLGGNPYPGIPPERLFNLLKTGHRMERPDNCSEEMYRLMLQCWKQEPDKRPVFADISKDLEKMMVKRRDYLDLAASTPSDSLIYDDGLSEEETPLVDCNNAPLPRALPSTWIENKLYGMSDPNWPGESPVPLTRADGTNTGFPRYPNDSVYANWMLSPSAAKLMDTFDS

**Q.** What does the source list for `CN1C(=O)c2sccc2N(C)c2nc(Nc3ccc(S(N)(=O)=O)cc3)ncc21`?
**A.** Activity [1]: 100%; AUC(0-t) at 24 h [2]: 1260 ng·h/mL; Activity [3]: 95%; Activity [4]: 96%; Activity [5]: 91%; Activity [6]: 100%; Activity [7]: 100%; Activity [8]: 100%; Activity [9]: 39%; Activity [10]: 97%; Activity [11]: 59%; Activity [12]: 92%; Kd [13]: 11 nM; Activity [14]: Active; Activity [15]: 14%; Activity [16]: 100%; Activity [17]: 92%; Activity [18]: 72%; Activity [19]: 51%; IC50 [20]: 1390 nM; Activity [21]: 100%; Activity [22]: Active; Activity [23]: 78%; Activity [24]: 81%
